Tests used:
[1] = Cytotoxicity against MDCK cells incubated for 48 hrs by CPE method; assay type: cell-based, Canis lupus familiaris; conditions: dog, read-out: TC50
How it was run: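 MDCK cells seeded at 2.5 × 10^4 per well and grown 24 h, then exposed to various compound concentrations for 48 h at 37 °C in 5% CO2. Toxicity scored by CPE observation. TC50 calculated by Reed and Muench; values are averages of three independent assays.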

[2] = Selectivity index, ratio of TC50 for MDCK cells to IC50 for Influenza A virus (A/Guangdong-Luohu/219/2006(H1N1)); assay type: toxicity, cell-based; conditions: dog, read-out: Selectivity Index
How it was run: (§1)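 SI is TC50 divided by IC50. TC50 comes from uninfected MDCK cells after 48 h of compound exposure, scored by CPE. IC50 comes from MDCK cells infected with 100 TCID50 and scored for CPE when virus controls reached grade 4. Both values calculated by Reed and Muench.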

Influenza A virus [3] = assay: Antiviral activity against Influenza A virus (A/Guangdong-Luohu/219/2006(H1N1)) infected in MDCK cells assessed as inhibition of virus-induced cytopathic effect; assay type: functional, organism-based
How it was run: (§2)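 Confluent MDCK monolayers infected with 100 TCID50 of virus; 2 h adsorption at 37 °C, PBS wash, then maintenance medium at 37 °C with or without serial compound concentrations. CPE scored once virus control wells reached grade 4. IC50 calculated by Reed and Muench; values are averages of three independent assays.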

Influenza B virus = assay: Antiviral activity against Influenza B virus (strain B/Jifang/13/97) infected in MDCK cells assessed as inhibition of virus-induced cytopathic effect; assay type: functional, organism-based
Influenza A virus [4] = assay: Antiviral activity against Influenza A virus (A/Tianjin-Jinnan/15/2009(H1N1)) infected in MDCK cells assessed as inhibition of virus-induced cytopathic effect; assay type: functional, organism-based; how it was run: as §2
[5] = Selectivity index, ratio of TC50 for MDCK cells to IC50 for Influenza A virus (A/Tianjin-Jinnan/15/2009(H1N1)); assay type: toxicity, cell-based; conditions: dog, read-out: Selectivity Index; how it was run: as §1
[6] = Selectivity index, ratio of TC50 for MDCK cells to IC50 for Influenza B virus (strain B/Jifang/13/97); assay type: toxicity, cell-based; conditions: dog, read-out: Selectivity Index

Row | SMILES | CC50 at 48 h [1] [µM] | selectivity ratio [2] | IC50 (Influenza A virus [3]) [µM] | IC50 (Influenza B virus) [µM] | IC50 (Influenza A virus [4]) [µM] | selectivity ratio [5] | selectivity ratio [6]
1 | CCC(=O)Nc1cc(C(=O)Oc2ccccc2)ccc1OC | 464 | 2.1 | 223 | – | – | – | –
2 | CCC(=O)Nc1cc(C(=O)Nc2ccccc2)ccc1OC | > 670 | > 15.6 | 43 | > 224 | > 224 | – | –
3 | CCC(=O)Nc1cc(C(=O)Nc2ccc(C)cc2)ccc1OC | 162 | 6.8 | 23.7 | > 23.7 | > 23.7 | – | –
4 | CCC(=O)Nc1cc(C(=O)Nc2ccc(Br)cc2)ccc1OC | 90.4 | – | > 17.6 | – | – | – | –
5 | CCC(=O)Nc1cc(C(=O)Nc2cccc(Cl)c2)ccc1OC | 602 | – | > 66.9 | – | – | – | –
6 | CCC(=O)Nc1cc(C(=O)Nc2cccc(SC)c2)ccc1OC | 324 | – | > 63 | – | – | – | –
7 | CCC(=O)Nc1cc(C(=O)NC2CCCCC2)ccc1OC | 510 | 6.9 | 73 | – | – | – | –
8 | CCC(=O)Nc1cc(C(=O)NC2CCC2)ccc1OC | > 724 | > 12.3 | 59 | > 241 | > 241 | – | –
9 | CCC(=O)Nc1cc(C(=O)Nc2nccs2)ccc1OC | > 655 | > 18.7 | 35 | 126 | 93.8 | 6.9 | > 5.2
10 | COc1ccc(C(=O)Nc2ccccc2)cc1NC(=O)C(C)Cl (centres undefined) | 200 | 11.6 | 17.3 | > 22.3 | > 22.3 | – | –
11 | COc1ccc(C(=O)Nc2ccccc2)cc1NC(C)=O | > 704 | > 6.2 | 113 | – | – | – | –
12 | COc1ccc(C(=O)Nc2ccccc2)cc1NC(=O)c1ccccc1 | 192 | 15.4 | 12.5 | 21.4 | 9.2 | 20.9 | 9
13 | COc1ccc(C(=O)Nc2ccccc2)cc1NC(=O)C1CCCC1 | 459 | 12.1 | 37.9 | > 65.7 | > 65.7 | – | –
14 | COc1ccc(C(=O)Nc2ccccc2)cc1NC(=O)C(C)F (centres undefined) | > 632 | > 3 | 211 | – | – | – | –
15 | CCC(=O)Nc1cc(C(=O)Nc2ccc([N+](=O)[O-])cc2)ccc1OC | 307 | 11.7 | 26.3 | 64.8 | > 21.6 | – | 4.7
16 | CCC(=O)Nc1cc(C(=O)Nc2ccccn2)ccc1OC | > 669 | > 3 | 223 | – | – | – | –
17 | CCC(=O)Nc1cc(C(=O)N(C)c2ccccc2)ccc1OC | 444 | 4.4 | 101 | – | – | – | –
18 | COc1ccc(C(=O)N(C)c2ccccc2)cc1NC(=O)C(C)C | 492 | 4.2 | 117 | – | – | – | –
19 | CCC(=O)Nc1cc(C(=O)Nc2ccccc2)ccc1Cl | 530 | 3.5 | 153 | – | – | – | –
20 | CCC(=O)Oc1cc(C(=O)Nc2ccccc2)ccc1OC | 518 | 3 | 173 | – | – | – | –
21 | COc1ccc(C(=O)Nc2ccccc2)cc1 | > 880 | – | > 293 | – | – | – | –
22 | COc1c(NC(=O)C(C)F)cccc1C(=O)Nc1ccccc1 (centres undefined) | > 632 | – | > 211 | – | – | – | –
23 | COc1cc(NC(=O)C(C)F)cc(C(=O)Nc2ccccc2)c1 (centres undefined) | 491 | 2.3 | 211 | – | – | – | –
24 | COc1ccc(NC(=O)C(C)F)cc1C(=O)Nc1ccccc1 (centres undefined) | 272 | – | > 70.2 | – | – | – | –
25 | CC(F)C(=O)Nc1cccc(C(=O)Nc2ccccc2)c1 (centres undefined) | 578 | 4 | 144 | – | – | – | –
26 | CCC(=O)Nc1cc(S(=O)(=O)Nc2ccccc2)ccc1OC | > 599 | > 12.4 | 48.4 | > 66.7 | > 66.7 | – | –
27 | CCC(=O)Nc1cc(NC(=O)c2ccccc2)ccc1OC | 387 | 5.2 | 74.5 | – | – | – | –
28 | CCOC(=O)C1=C[C@@H](OC(CC)CC)[C@H](NC(C)=O)[C@@H](N)C1 [OSELTAMIVIR] | 3070 | 1540 | 2 | – | > 2440 | – | –
29 | NC(=O)c1ncn([C@@H]2O[C@H](CO)[C@@H](O)[C@H]2O)n1 [RIBAVIRIN] | 4770 | 542 | 8.8 | 45.5 | 35.3 | 135 | 104

— ChEMBL document CHEMBL2062433, “Synthesis and antiviral activity of substituted bisaryl amide compounds as novel influenza virus inhibitors” (Eur J Med Chem, 2012)
